Hits are enriched below; roughly 1.8% of the tested compounds scored in any of these assays.
697 NFkB inh = lowers PMA/ionomycin-induced NF-kB signal in 697 B cells. inhibition, % at 4 µM. 0.33% of 330,000 active. 697 B-cell NF-kB luciferase reporter, 16 h. AID 435022; in the data active = inhibition above about 35%
NR2E3 ag-1 = NR2E3 (human) agonism. 0.12% of 320,000 active. Q9Y5X4. GST-NR2E3/biotin-RetCOR TR-FRET, 1536-well. inhibition of corepressor binding, % at 4.78 µM;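 active = percent inhibition above the cutoff of mean plus 3 SD of all tested compounds, set per screening campaign, cut at about 20% in these data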
Target sequence (Q9Y5X4 whole entry, looked up): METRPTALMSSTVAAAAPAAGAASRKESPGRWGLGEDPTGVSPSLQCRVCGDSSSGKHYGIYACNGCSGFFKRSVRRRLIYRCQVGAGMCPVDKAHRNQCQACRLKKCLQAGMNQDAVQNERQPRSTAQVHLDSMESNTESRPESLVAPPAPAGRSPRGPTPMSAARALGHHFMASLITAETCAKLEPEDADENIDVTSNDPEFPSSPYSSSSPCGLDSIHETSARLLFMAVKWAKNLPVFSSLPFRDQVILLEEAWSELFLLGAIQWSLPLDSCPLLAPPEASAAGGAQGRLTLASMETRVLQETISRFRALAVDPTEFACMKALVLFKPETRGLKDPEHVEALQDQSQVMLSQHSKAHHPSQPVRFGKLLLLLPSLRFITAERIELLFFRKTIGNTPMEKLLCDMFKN
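System: GST-tagged NR2E3 plus biotinylated RetCOR corepressor; Amount: 1.35 nM GST-tagged NR2E3 final; Dosing: single nominal compound dose of 4.8 µM; Schedule: 5 h incubation at 4 °C; Technique: TR-FRET with europium anti-GST and streptavidin-D2, 340 nm excitation; Controls: biotin wells as high control, 0.6% DMSO wells as low control.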
Jurkat NFkB inh = inhibitors of the PMA/ionomycin-induced NF-kB reporter in Jurkat cells | PMA/ionomycin-induced NF-kB luciferase reporter, luminescence | AID 435003 | 0.53% of 330,000 active | inhibition, % at 4 µM; in the data active = inhibition above about 50%
NR2E3 ag-2 = activates human NR2E3 receptor; Q9Y5X4; CHO-S Gal4-NCOR/VP16-NR2E3 two-hybrid, luciferase; inhibition of corepressor binding, % at 3.98 µM; 0.35% of 360,000 active;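 active = inhibition above the mean of all tested compounds plus 3 SD, cut at about 70% in these data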;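 also: higher means lower luciferase signal from less NR2E3 corepressor binding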
Gli-Sufu block = Gli-Sufu pathway antagonism; 0.74% of 340,000 active; Sufu-KO-LIGHT fibroblasts, Gli luciferase reporter luminescence; AID 588413; inhibition, % at 5 µM;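 active = inhibition above about 55%, limit read from the data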
GalR3 antagonist = human GalR3 antagonism. O60755. HEK293 GalR3-CNG cAMP membrane potential fluorescence; galR3 body fused to GalR1 C-terminus. inhibition, % at 3 µM. 0.44% of 360,000 active. AID 651719;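 active = inhibition above the screen-wide average plus 3 SD, cut at about 13% in these data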;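 also: forskolin and galanin both at EC90 stimulate the cells; cAMP rise reported by CNG channel membrane potential dye signal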
Target sequence (O60755 1-299 limits assumed): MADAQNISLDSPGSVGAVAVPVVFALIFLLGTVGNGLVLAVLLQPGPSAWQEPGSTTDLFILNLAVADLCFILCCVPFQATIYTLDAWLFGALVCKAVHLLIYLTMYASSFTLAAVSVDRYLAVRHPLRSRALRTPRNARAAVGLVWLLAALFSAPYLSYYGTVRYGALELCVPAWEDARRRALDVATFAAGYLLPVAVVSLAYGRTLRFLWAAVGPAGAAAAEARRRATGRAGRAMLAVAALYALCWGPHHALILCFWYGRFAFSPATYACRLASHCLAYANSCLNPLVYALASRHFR
NR2E3 ag conf = NR2E3 agonism confirmed in two-hybrid assay; shares compounds with NR2E3 ag-2; CHO-S mammalian two-hybrid NR2E3-NCOR, luciferase luminescence; inhibition, % at 3.98 µM; 51% of 2,300 active;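 active = average inhibition above a cutoff equal to the mean inhibition of all tested compounds plus one SD, cut at about 70% in these data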
GAL4-VP16 luc = counter-screen for NR2E3 agonists: GAL4-VP16 reporter inhibitors. CHO-S GAL4-VP16 luciferase reporter, luminescence. 29% of 2,300 active. inhibition, % at 3.98 µM. shares compounds with NR2E3 ag-2;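 active = mean inhibition above a cutoff equal to the average over all tested compounds plus one standard deviation, cut at about 70% in these data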;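 also: luciferase from a UAS reporter driven by GAL4-VP16 transactivation; higher means less reporter light so more repression of VP16 activity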
GalR3 conf = confirmation of human galanin receptor 3 antagonists. shares compounds with GalR3 antagonist. HEK293 GalR3 CNG cAMP biosensor, membrane potential fluorescence; galR3 fused to GalR1 carboxy tail; challenged with forskolin and galanin at EC90. inhibition, % at 3 µM. 59% of 1,600 active;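 active = inhibition above the primary screen's cutoff, the mean inhibition of all screened compounds plus 3 SD, cut at about 13% in these data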
CNG parental = counter-screen for GalR3 antagonists: nonspecific agonists in parental HEK-CNG cells | shares compounds with GalR3 antagonist | HEK293-CNG parental cells, cAMP membrane potential fluorescence; normalised: DMSO wells 0%, forskolin wells 100% | activation, % at 3 µM | 10% of 1,600 active | AID 652268; in the data active = activation above about 1.3%
Hits are given with their value; i = inactive; nt = not tested or not shown.

SMILES	697 NFkB inh	NR2E3 ag-1	Jurkat NFkB inh	NR2E3 ag-2	Gli-Sufu block	GalR3 antagonist	NR2E3 ag conf	GAL4-VP16 luc	GalR3 conf	CNG parental
Cc1cccc(-n2ncc3c2CCCC3NC(=O)c2ccncc2)c1C (stereo not drawn)	nt	nt	nt	83.0	nt	89.7	85.1	76.8	110.7	i
Nc1ncnc2c(C3OC(CO)C(O)C3O)scc12 (stereo not drawn)	nt	nt	nt	100.3	i	61.4	97.0	96.0	47.0	i
Cc1ccc(-n2ncc3c(SCc4cccnc4)ncnc32)c(C)c1	nt	nt	nt	i	i	60.3	81.0	i	97.5	i
COc1ccc(CCC(=O)Nc2ccc(Cl)c(S(=O)(=O)N3CCCC3)c2)cc1	i	i	i	i	i	66	nt	nt	112	i
CCOC(=O)c1cnc(-n2nc(C)cc2C)nc1NC1CCCCC1	i	i	i	92.8	81.6	33.9	91.4	i	73.4	6.8
O=C1NC(=S)SC1=Cc1cc(Br)ccc1O	nt	nt	nt	i	i	i	nt	nt	nt	nt
CCCCCCCCN1C(=O)[C@@H](CC(=O)NCCc2ccccc2OC)C[C@@]2(C(=O)OC)C1=C[C@H](C(C)(C)C)O[C@@H]2C	nt	nt	nt	nt	nt	i	nt	nt	nt	nt
COc1ccc(CNC(=O)c2cccc3c(-c4cccnc4)coc23)cc1OC	nt	nt	nt	97.0	nt	88.7	96.3	89.0	106.0	i
Nc1[nH]c(C(=O)c2ccc(Br)cc2)c(-c2ccc(Cl)cc2[N+](=O)[O-])c1C(=O)NCCc1c[nH]c2ccccc12	nt	nt	nt	nt	nt	i	nt	nt	nt	nt
COc1ccc(NC(=O)Cn2c(=O)oc3cc(S(=O)(=O)N4CCCC4)ccc32)cc1	i	i	i	i	i	i	nt	nt	nt	nt
CN(C)c1ccc(C=c2c3ccccc3n3c2c2c([n+]3C)CCCC2)cc1	nt	nt	nt	96.4	88.8	80.6	99.8	91.4	88.6	i
COc1ccc(NC(=O)C2Cc3c(-c4ccc5c(c4)OCO5)ccnc3O2)cc1OC (stereo not drawn)	nt	nt	nt	84.0	nt	66.4	90.9	72.7	74.3	i
O=C(C(=O)c1cc(Br)ccc1O)c1cc(Br)ccc1O	nt	nt	nt	99.4	i	87.0	100.4	92.0	43.7	i
Cc1csc2ncnc(N3CCN(C(=S)Nc4ccc(C(F)(F)F)cc4)CC3)c12	i	i	i	i	i	67.0	95.3	82.5	93.2	1.8
COc1cc2c(cc1OC)-c1cc(Nc3ccc4c(c3)OCCO4)nc(=O)n1CC2	i	i	i	i	i	59.3	i	i	57.1	i
CCSc1nnc(N2C(=O)C(O)=C(C(=O)c3ccco3)C2c2cccc(OC)c2)s1 (stereo not drawn)	i	i	i	i	i	14.0	nt	nt	i	i
N#CC(=C1C=CC(=NO)C(Cl)=C1)c1ccccc1	nt	nt	nt	i	nt	i	nt	nt	nt	nt
O=C(Nc1ccccc1O)C(c1ccccc1)c1ccccc1	i	i	i	i	i	54.6	83.0	72.0	91.9	i
C1=C(CCNc2ncnc3c2[nH]c2ccccc23)CCCC1	nt	i	nt	74.0	77.9	84.1	96.9	80.8	98.2	1.4
Clc1cccc(CN2CCN(c3ncc(Cc4ccccc4)cn3)CC2)c1Cl	nt	nt	nt	nt	nt	55	nt	nt	106	i
C[C@H](O)[C@@H]1CN2CCc3ccc(-c4ccc5c(c4)OCO5)cc3[C@@H]2C[C@@H]1N(C)Cc1ccccc1	nt	nt	nt	nt	nt	i	nt	nt	nt	nt
CCN(CC)S(=O)(=O)c1ccc(C(=O)Nc2ccc(Cc3ccncc3)cc2)cc1	i	i	i	i	i	34	nt	nt	76	i
CC(=O)c1cccc(NS(=O)(=O)c2ccc(NC(=O)N3CCCCC3)cc2)c1	i	i	i	i	i	83.4	i	i	97.0	i
CCC(NC(=O)Nc1nnc(C(F)(F)F)s1)(C(F)(F)F)C(F)(F)F	i	i	i	104.3	i	58.3	97.3	90.4	83.8	i
Cc1ccnc(SCC(=O)Nc2sc3c(c2C#N)CCCC3)n1	i	i	i	85.5	i	42.9	91.8	85.2	94.6	i
SMILES	697 NFkB inh	NR2E3 ag-1	Jurkat NFkB inh	NR2E3 ag-2	Gli-Sufu block	GalR3 antagonist	NR2E3 ag conf	GAL4-VP16 luc	GalR3 conf	CNG parental
FC(F)(F)c1ccc2c(c1)C1C=CCC1C(c1ccncc1)N2 (stereo not drawn)	nt	nt	nt	i	i	i	nt	nt	nt	nt
CSc1ccc(C(=O)NCC2CCN(C(=O)C(=O)c3cc4ccccc4o3)CC2)cc1	nt	nt	nt	nt	nt	i	nt	nt	nt	nt
Cc1nc(CN(C)C(=O)c2cc(COc3ccc4ncccc4c3)on2)cs1	i	i	i	i	i	67.9	87.3	77.7	108.0	i
CCc1ccc2c(c1)C1(NN=C(c3cccc4ccccc34)S1)C(=O)N2 (stereo not drawn)	i	i	i	79.7	nt	23.4	i	i	i	i
COc1ccc(C(=O)C(CN2CCOCC2)c2ccccc2)cc1 (stereo not drawn)	i	i	i	i	i	i	nt	nt	nt	nt
CCOc1ccc(NC(=O)c2c(NC(=O)CNCCN3CCOCC3)sc3c2CCC3)cc1	i	i	i	i	i	i	nt	nt	nt	nt
COC(=O)C1=C(C)N(Cc2cccc(C(F)(F)F)c2)C(=NCC2CC2)NC1c1cccc(F)c1 (stereo not drawn)	nt	nt	nt	nt	nt	i	nt	nt	nt	nt
Cc1ccc(-c2cc(NC(=O)Cc3c[nH]c4ccccc34)ccc2N(C)c2cccnc2)cc1	nt	nt	nt	nt	nt	i	nt	nt	nt	nt
COc1ccc(-c2csc(NC(=O)c3ccccc3NS(=O)(=O)c3ccc(F)c(F)c3)n2)cc1	i	i	i	98.2	75.3	91.5	100.7	90.5	106.1	i
C[C@H]1COc2cccc(NCCO)c2S(=O)(=O)N1	nt	nt	nt	nt	nt	i	nt	nt	nt	nt
COC(=O)[C@@]12C[C@@H](CC(=O)NCc3cccc4ccccc34)C(=O)N(Cc3ccc4c(c3)OCO4)C1=CCC(C)(C)C2	nt	nt	nt	nt	nt	i	nt	nt	nt	nt
O=C(c1ccc2nc[nH]c2c1)N1CCN(c2cccc(C(F)(F)F)c2)CC1	i	nt	i	i	i	i	nt	nt	nt	nt
Cc1ccc(NC(=O)c2ccccc2NS(=O)(=O)c2ccc(Cl)s2)cc1	i	i	i	94.8	i	16.7	97.4	79.2	33.2	i
CC(=O)Nc1ccc(S(=O)(=O)N2CC3(C)CC2CC(C)(C)C3)cc1 (stereo not drawn)	i	i	i	i	i	i	nt	nt	nt	nt
O=C1N[C@@H](Cc2ccccc2)C(=O)N2[C@H]1CSCCS2(=O)=O	nt	nt	nt	nt	nt	i	nt	nt	nt	nt
CS(=O)(=O)NCCNc1ccc(C(F)(F)F)cc1[N+](=O)[O-]	i	i	i	i	i	i	nt	nt	nt	nt
COc1ccc(C2CCc3cc4c(cc3C2=NO)OCO4)cc1OC (stereo not drawn)	nt	nt	nt	i	nt	i	i	i	nt	nt
COc1ccc(-c2cnc3c(NC(C)=O)cc(-c4ccccc4OC)cn23)cc1OC	nt	nt	nt	i	nt	13	nt	nt	18	i
Cc1nn(C)c(Cl)c1NC(=O)OCc1ccc(Cl)cc1Cl	i	i	i	i	i	96.1	90.8	i	20.9	i

Screens from PubChem BioAssay.
